Assay outcomes (PubChem BioAssay)
SR-BI DiI-HDL act: SR-BI HDL lipid transfer activation | activation, % at 12.5 µM | hit rate 0.096% among 320,000 | CHO ldlA[mSR-BI] cells, DiI-HDL uptake fluorescence, 3 h; 100 = double the neutral-control signal;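 active means mean replicate activation of at least 60% and every replicate at or above 60%; inconclusive means mean or all-replicate condition met, but not both; inactive means mean below 60% and not all replicates reaching 60%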
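Test system: SR-BI-overexpressing, LDLR-lacking CHO cells; Also added: labelled HDL, 10 µg/mL; Measured by: bottom-read cell fluorescence after medium removal, ex 550/em 595 nm; Timing: 3 h uptake period with compound, 37 °C; Buffer or medium: F12, 0.5% BSA, 25 mM HEPES; Doses: single compound concentration, delivered by pin transfer.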
NOD2 RIPK2 PPI: NOD2-RIPK2 protein interaction inhibition; CHO BLA complementation NOD2-RIPK2, CCF4 ratio; inhibition, % at 4.98 µM; hit rate 0.38% among 360,000; in the data active means inhibition above about 21%
Target sequence (O43353 whole entry, looked up): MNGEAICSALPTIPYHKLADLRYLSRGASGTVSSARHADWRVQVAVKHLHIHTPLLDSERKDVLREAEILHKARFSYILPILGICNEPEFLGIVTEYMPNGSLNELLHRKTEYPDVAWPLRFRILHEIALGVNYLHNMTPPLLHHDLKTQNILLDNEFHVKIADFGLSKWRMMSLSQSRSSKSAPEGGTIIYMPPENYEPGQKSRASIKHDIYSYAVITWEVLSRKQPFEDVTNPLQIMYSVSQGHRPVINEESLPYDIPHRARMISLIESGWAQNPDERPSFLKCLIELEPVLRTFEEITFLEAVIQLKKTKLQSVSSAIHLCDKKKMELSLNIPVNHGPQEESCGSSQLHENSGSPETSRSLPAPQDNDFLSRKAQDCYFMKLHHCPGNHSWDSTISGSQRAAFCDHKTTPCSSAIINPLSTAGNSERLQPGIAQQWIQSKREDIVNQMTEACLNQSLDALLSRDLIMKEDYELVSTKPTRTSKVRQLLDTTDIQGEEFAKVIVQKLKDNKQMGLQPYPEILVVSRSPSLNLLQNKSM
Lipid droplet: modulators of hepatic lipid droplet formation. AML12 mouse hepatocytes, oleate lipid droplets, BODIPY imaging. inhibition, % at 6.5 µM. hit rate 0.4% among 240,000. AID 1656;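 active means lipid droplet intensity inhibited by at least 50%, with more than 500 cells counted; inconclusive means wells with under 300 cells, treated as cytotoxic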
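Material – mouse AML12 hepatocyte cell line, fixed after treatment · Compound dosing – one dose, 6.5 µM compound · Times – compound with oleate, overnight · Measured by – Image-based BODIPY and DAPI two-channel analysis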
TLR9-MyD88 inh: TLR9-MyD88 interaction inhibition. hit rate 0.21% among 340,000. CHO BLA complementation TLR9-MyD88, CCF4 FRET ratio. AID 504734. inhibition, % at 4.98 µM. Q9NR96+Q99836;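 active means inhibition above the mean over all tested compounds plus 3 SD, cut at about 21% in these data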
TLR4 MyD88 comp: TLR4-MyD88 interaction inhibition in cells | hit rate 0.18% among 200,000 | AID 861 | inhibition, % at 8.4 µM | O00206+Q99836 | HeLa CL3-4 TLR4/MyD88 BLA complementation, FRET ratio; in the data active means inhibition above about 25%
SR-BI HDL uptake: inhibitors of mouse SR-BI mediated HDL lipid uptake; ldlA[mSR-BI] CHO cells, DiI-HDL uptake fluorescence, 3 h; inhibition, % at 12.5 µM; hit rate 0.96% among 320,000; AID 488896;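 active means mean replicate inhibition of at least 70% and a set share of replicates each scoring 70 or more; inconclusive means meets just one of the two criteria; inactive means fails both criteria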
DiI quencher: DiI fluorescence quenching in cell-free counter-screen; shares compounds with SR-BI HDL uptake; cell-free DiI-HDL fluorescence quenching, 30 min; AC50, µM (highest dose often 35 µM); hit rate 20% among 470;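 active means quenching, a falling signal, with AC50 below a set limit tied to the top valid dose, actives reach about 32 µM in these data; inconclusive means no clear call, values can overlap the other calls; inactive means rising signal, and the rest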
A number is an active result; - = inactive; ? = inconclusive; . = not tested or not shown. A selection: hits, their analogues and other compounds. The true share with any hit is near 1.6%.

SMILES	SR-BI DiI-HDL act	NOD2 RIPK2 PPI	Lipid droplet	TLR9-MyD88 inh	TLR4 MyD88 comp	SR-BI HDL uptake	DiI quencher
Cc1cccc2c1nc(-c1ccccc1)n1nnnc21	-	-	.	-	-	-	.
CCC(=O)Nc1ccccc1-c1nnn(CC(=O)N2c3ccccc3CC2C)n1 (stereo unspecified)	-	-	-	-	-	-	-
CCCCCCC(=O)Nc1nc(C)c(-c2csc(Nc3ccc(Cl)cc3)n2)s1	-	-	.	-	-	119.9	1.09µM
Cc1ccc(Cn2ccsc2=NC(=O)CCl)cc1	-	-	-	-	-	-	.
COc1ccc(-c2nnn(CC(=O)N(CC(=O)NC3CCCC3)c3cccc(C)c3)n2)cc1OC	-	-	.	-	-	83	-
CCOC(=O)c1c(C)n(-c2ccc(C)cc2)c2c(CC(C)=O)c(Br)c(OC)c(O)c12	-	-	-	-	-	73	-
Cc1sc(NC(=O)CN2CCOCC2)nc1-c1ccc2c(c1)CCN2S(=O)(=O)c1ccccc1	-	-	-	-	-	?	-
CN(Cc1ccc(OC(F)F)cc1)C(=O)c1ccccc1Sc1ccccc1C#N	-	-	-	-	.	85.2	-
O=C(N/N=C/c1ccccc1[N+](=O)[O-])c1ccc2c(c1)OCCO2	.	-	-	-	.	.	.
COc1cc(/C=C/C(=O)Nc2cccc(S(=O)(=O)NC3=NCCCCC3)c2)ccc1OCC#N	-	-	.	-	.	75	-
CCOc1ccc(C(=O)Nc2cccc(-n3cnnn3)c2)cc1OCC	-	-	-	-	.	-	.
O=C(CC1CC2CCC1C2)NCCc1ccc(Cl)cc1 (stereo unspecified)	-	-	-	-	.	-	.
CCc1cc(CNC(=O)C2CCC(=O)N(CCc3cccc(F)c3)C2)on1 (stereo unspecified)	-	-	-	-	.	-	-
COCCOC(=O)c1[nH]c2c(c1C)C(=O)CC(c1ccco1)C2 (stereo unspecified)	-	-	-	-	-	?	-
Clc1ccc(Nc2nc(-c3cccnc3)cs2)cc1	-	-	-	-	-	-	.
O=C(Nc1nc(-c2ccccn2)cs1)c1ccc(-c2ccccc2F)o1	-	-	.	-	.	-	-
O=C(Nc1nc(NC(=O)c2ccco2)n(-c2ccccc2)n1)c1ccccc1	-	-	-	-	-	122	2µM
NC(=S)N/N=C/c1ccc(-c2ccccc2)o1	-	-	-	-	-	-	.
Cc1c(Nc2nc3ccccc3nc2N2CCN(c3ccccc3)CC2)c(=O)n(-c2ccccc2)n1C	-	-	-	-	-	?	-
CCCCCCCCOC(=O)CCc1c(C)[nH]c(=S)[nH]c1=O	-	-	.	-	-	80.5	-
COc1ccc(NC(=O)c2cc(-c3cccnc3)nc3ccc(C)cc23)cc1OC	-	-	.	-	-	-	.
Cc1c(C(=O)OCCOC(C)C)[nH]c2c1C(=O)CC(c1ccco1)C2 (stereo unspecified)	-	-	?	-	-	88.9	-
Cc1nc(NCc2cccnc2)c2c3c(sc2n1)CC(C)CC3 (stereo unspecified)	-	-	-	-	-	?	-
CC(=O)Nc1ccc(C(=O)OCC(=O)N(c2ccccc2)C2CCCCC2)cc1	-	-	.	-	.	-	.
CCOC(=O)c1[nH]c2c(c1C)C(=O)CC(c1ccco1)C2 (stereo unspecified)	-	-	?	-	-	-	.
SMILES	SR-BI DiI-HDL act	NOD2 RIPK2 PPI	Lipid droplet	TLR9-MyD88 inh	TLR4 MyD88 comp	SR-BI HDL uptake	DiI quencher
CC1CCCCC1NC(=O)c1nn(C)c2c1CS(=O)(=O)c1ccccc1-2 (stereo unspecified)	-	-	-	-	.	78	-
CC1Cc2ccccc2N1C(=O)Cn1nnc(-c2ccccc2NC(=O)C2CCC2)n1 (stereo unspecified)	-	-	-	-	-	78.6	-
O=C(N=C1SC2CS(=O)(=O)CC2N1c1cc(Cl)ccc1Cl)C1CCCO1 (stereo unspecified)	-	-	-	-	.	-	.
CC(OC(=O)c1cccc(NS(C)(=O)=O)c1)C(=O)Nc1ccc(N2CCOCC2)cc1 (stereo unspecified)	-	-	-	-	-	78.4	-
COc1cccc(NC(=O)CN(C)C(=O)CCCc2nc3ccccc3c(=O)[nH]2)c1	-	-	.	-	.	-	.
O=C(NCCn1cc(SCC(=O)N2CCOCC2)c2ccccc21)c1c(F)cccc1F	-	-	-	-	-	-	-
CSc1cccc(CN2CCC(Oc3ccc(C(=O)N4CCCCC4)cc3)CC2)c1	-	-	-	-	.	-	.
COC(=O)c1[nH]c2c(c1C)C(=O)CC(c1cccs1)C2 (stereo unspecified)	-	-	?	-	-	82.0	-
O=C(Nc1nc2ccccc2s1)c1cc(-c2ccccc2)nn1-c1ccccc1	-	-	-	-	-	-	.
Cc1ccc(S(=O)(=O)NCC(=O)OCC(=O)N2CCN(C(=O)c3ccco3)CC2)cc1C	-	-	.	-	.	-	.
Cc1ccc2nc(C)cc(C(=O)N3CCCC(N4CCN(c5ccccc5C)CC4)C3)c2c1 (stereo unspecified)	-	-	-	-	.	-	.
Cc1ccc(C2(c3noc(CN(C)CCCN4CCOCC4)n3)CCCC2)cc1	.	.	-	.	-	.	.
COc1ccc(N(CC(=O)NC2CCCC2)C(=O)Cn2nnc(-c3ccc(C)cc3)n2)cc1	-	-	-	-	-	-	-
COc1ccccc1C(CC(=O)Nc1ccccc1C)c1ccc(OC(C)C)cc1 (stereo unspecified)	-	-	-	-	-	?	-
CCOc1ccc(S(=O)(=O)N2CCCCC2)cc1NC(=O)c1ccccc1	-	-	.	-	.	-	.
O=C(NC1CC1)c1ccc(CN(c2ccccc2)S(=O)(=O)c2ccccc2)cc1	-	-	-	-	-	?	-
CCOC(=O)N1CCC(NC(=S)Nc2ccc3nc(N4CCN(CC)CC4)cc(C)c3c2)CC1	.	-	-	-	-	.	.
O=C(CN1CCOCC1)Nc1nc(-c2ccc3c(c2)CCN3S(=O)(=O)c2ccccc2)cs1	-	-	-	-	-	-	-
Oc1ccc(/C=C/c2nc(-c3ccccc3O)n(-c3ccccc3)n2)cc1	-	-	.	-	-	74.3	20.2µM
COc1ccc([C@H]2CC(=O)C=C(c3cccc4c3sc3ccccc34)C2)cc1OC	-	-	.	-	.	96.5	-
COc1cc(OC)cc(C(=O)N[C@H](C(=O)Nc2nc(-c3ccc(F)c(F)c3)cs2)C(C)C)c1	-	-	-	-	-	84	-
CCOCCC(=O)Nc1ccc2c(c1)c(=O)n(C)n2C/C=C/c1ccccc1	.	-	.	.	.	.	.
